From PubChem BioAssay
In the library only some 3.5% were active in any assay of this set; here they are far more common.
RGS4 inh: inhibitors of human RGS4. HEK293 M3R/RGS4 inducible, Fluo-4 calcium flux; active compounds read high; triggered by carbachol at its EC20. actives 0.45% (n = 310,000). B-score at 10 µM. P49798;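 active means B-score, a plate-corrected calcium signal, over three deviations above library mean, with baseline fluorescence within five deviations of library mean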;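 further: RGS4 expression induced by doxycycline in cells with stable M3 receptor; B-score is computed from the integrated fluorescence ratio over baseline after carbachol; higher B-score means a larger calcium signal and so more RGS4 inhibition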
Target sequence (P49798 whole entry, looked up): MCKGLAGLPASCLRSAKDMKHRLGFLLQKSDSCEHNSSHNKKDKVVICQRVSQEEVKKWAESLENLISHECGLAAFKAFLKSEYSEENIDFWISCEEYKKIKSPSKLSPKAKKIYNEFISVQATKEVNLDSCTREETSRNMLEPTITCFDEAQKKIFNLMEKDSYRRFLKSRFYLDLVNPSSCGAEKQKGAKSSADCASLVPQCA
RGS4 act: RGS4 potentiation or activation; HEK293 M3R/inducible RGS4, carbachol calcium flux Fluo4; active compounds read low; B-score at 10 µM; AID 463111; actives 0.92% (n = 310,000);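 active means B-score of the integrated calcium signal more than 4 SD below the library mean, with starting fluorescence not abnormally high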;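 further: negative B-score means reduced calcium response which marks RGS4 activation or potentiation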
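Also added: carbachol at ECmax as muscarinic agonist stimulus; Assay system: HEK293 cells with stable M3R and inducible RGS4; Timing: overnight RGS4 induction, 30 min dye load 37 °C, 20 min compound RT; Measured by: Fluo4-AM (2 µM) calcium-flux fluorescence, kinetic read.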
MrgX1 agonist: activates human MrgX1 receptor signaling; MrgX1-HEK293 cells, Fluo-4 calcium fluorescence, agonist mode; active compounds read high; B-score at 10 µM; actives 0.44% (n = 310,000);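 active means calcium response B-score plate-corrected fluorescence ratio at least 3 library SD, with starting fluorescence B-score inside 5 SD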
Target sequence (Q96LB2 whole entry, looked up): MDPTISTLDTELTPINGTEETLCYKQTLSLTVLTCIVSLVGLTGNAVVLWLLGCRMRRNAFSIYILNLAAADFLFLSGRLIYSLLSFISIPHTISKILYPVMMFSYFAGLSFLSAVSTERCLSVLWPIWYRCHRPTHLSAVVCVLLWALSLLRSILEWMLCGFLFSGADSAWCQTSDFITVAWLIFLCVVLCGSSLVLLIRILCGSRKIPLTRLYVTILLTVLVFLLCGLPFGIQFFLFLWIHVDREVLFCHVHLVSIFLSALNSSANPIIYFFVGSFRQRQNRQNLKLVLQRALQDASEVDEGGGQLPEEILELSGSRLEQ
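Assay system: MrgX1-expressing HEK293 cells / Amount: fifteen thousand cells per well / Doses: test compound in the initial addition of three / Timing: cells plated overnight, dye loaded 0.5 h 37 °C, 0.5 h room temperature / Technique: kinetic calcium dye fluorescence, Fluo-4 NW / Control set: positive and negative controls per plate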
MrgX1 PAM: allosterically activates human MrgX1 receptor signaling; MrgX1-HEK293, Fluo-4 calcium flux, FDSS; active compounds read high; B-score at 10 µM; actives 0.63% (n = 310,000);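 active means plate-corrected calcium response at least 3 library SD above typical, normal starting fluorescence, not activating the receptor alone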;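 further: compound read alongside a low EC10 to EC30 dose of BAM8-22 agonist; peak minus trough fluorescence over baseline measured at the second addition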
MrgX1 antag: antagonists of human MrgX1 receptor; Q96LB2; MRGX1-HEK293 calcium flux, Fluo-4, BAM8-22 antagonism; active compounds read low; B-score at 10 µM; actives 1.3% (n = 310,000);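 active means calcium-response B-score plate-corrected more than 3 library SD below zero, starting fluorescence within 5 deviations, no agonist response on first addition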;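 further: peak minus trough fluorescence over baseline after final BAM8-22 challenge near maximal dose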
An asterisk follows results filed as active; i = inactive; . = no result given.

SMILES	RGS4 inh	RGS4 act	MrgX1 agonist	MrgX1 PAM	MrgX1 antag
O=C(/C=C/c1ccco1)NC(=S)Nc1nc(-c2ccc3ccccc3c2)cs1	i	i	i	i	-6.6*
CC(NC(=O)c1ccccc1)C(=O)N/N=C/c1ccco1 (configuration not stated)	i	i	i	i	i
CCOC(=O)c1ccc(Oc2coc3cc(O)ccc3c2=O)cc1	i	i	i	i	i
O=C(N=Nc1ccc(NOC(=O)c2ccccc2Br)cc1)c1ccccc1O	i	i	i	12*	i
O=C(/C=C/Nc1ccc(F)cc1)c1cccs1	i	i	i	i	-5*
CCOC(=O)c1cccc(S(=O)(=O)N2CCCC2)c1	i	i	i	i	i
CC(C)(C)CC(=O)NC(=S)Nc1ccccc1[N+](=O)[O-]	i	i	i	i	-5.7*
O=C(COc1ccc2c3c(c(=O)oc2c1)CCC3)N[C@@H](Cc1ccccc1)C(=O)O	i	i	i	i	i
CCOc1ccc(C2CC(c3cccc(Cl)c3)n3nc(N)nc3N2)cc1 (configuration not stated)	i	i	i	i	i
Fc1ccc(N=c2ssnc2Cl)c(F)c1	i	i	35*	i	i
CC(/C=N/n1c(-c2ccco2)n[nH]c1=S)=C\c1ccco1	i	i	i	i	-5.9*
O=C(CSc1nnc(-c2ccccc2)c(-c2ccccc2)n1)NC1CCS(=O)(=O)C1 (configuration not stated)	i	i	i	i	i
CCN1C(=O)[C@H]2[C@@H](c3ccc(C)cc3)N3C(=O)N(c4cccc(F)c4)C(=O)[C@@]3(C)[C@H]2C1=O	i	i	i	i	i
CN(CC(=O)Nc1cccc(F)c1)C(=O)CC1CC2CCC1C2 (configuration not stated)	i	i	i	i	i
Cc1ccccc1N/C(=C(/C(Cl)=C(Cl)Cl)[N+](=O)[O-])n1nnc2ccccc21	i	i	i	i	-5*
CN1CCN(C2=C(Cl)C(=O)N(c3ccc(Cl)cc3)C2=O)CC1	i	i	i	i	i
COc1cc2ccccc2cc1C(=O)Nc1ccccc1N1CCCC1	i	-7.3*	i	i	i
CCN1/C(=C/C=C/C=C/C=C/c2sc3ccccc3[n+]2CC)Sc2ccccc21	i	i	i	i	-5.1*
Cc1coc2cc3oc(=O)c(CCC(=O)NCCCn4ccnc4)c(C)c3cc12	i	i	i	i	i
Cc1ccc(-c2ccc(/C=C3\SC(N4CCOCC4)=NC3=O)o2)cc1	i	i	i	i	i
COc1cc(/C=C2/SC(=Nc3ccc(O)cc3)NC2=O)ccc1O	i	i	i	i	-5*
C=CCn1c(SCC(=O)NCC2CCCO2)nc2scc(-c3ccccc3)c2c1=O (configuration not stated)	i	i	i	i	-5.2*
Cc1c(NC(=O)Nc2cc(Cl)ccc2Cl)c(=O)n(-c2ccccc2)n1C	i	i	i	i	i
COc1ccc(-c2cc(C(=O)Nc3cc(S(=O)(=O)N4CCOCC4)ccc3N3CCOCC3)c3ccccc3n2)cc1	i	-7*	i	i	i
Cc1ccc(S(=O)(=O)N(C)CC(=O)N2CCN(Cc3ccccc3)CC2)cc1	i	i	i	i	i
SMILES	RGS4 inh	RGS4 act	MrgX1 agonist	MrgX1 PAM	MrgX1 antag
N#CC1=C(N)Oc2cc(O)ccc2C1c1ccccc1 (configuration not stated)	i	i	i	i	i
CCN(CC)CC#CCC(O)(c1ccccc1)c1ccc(Br)cc1 (configuration not stated)	i	-7.8*	i	i	i
CN1CCN(C(=O)CSc2nc(-c3cccs3)ccc2C#N)CC1	i	i	46*	i	i
O=C(O)C(NC(=O)C1CCCN1C(=O)OCc1ccccc1)c1ccccc1 (configuration not stated)	i	i	i	i	i
CN1CCN(C(=O)c2ccccc2Nc2ccc(SC(F)F)cc2)CC1	i	i	i	i	i
CSc1cccc(CNC(=O)C2CCC(=O)N(CCCN3CCCC3=O)C2)c1 (configuration not stated)	i	i	i	i	i
CC(C)(CNC(=O)Cc1ccc(Cl)cc1Cl)N1CCCCC1	i	i	i	i	i
C=CCn1c(SCC(=O)c2cc(C)n(C(C)COC)c2C)nc2sc(C)c(C)c2c1=O (configuration not stated)	i	-7.5*	i	i	i
O=C(NCC1COCCO1)c1cc(COc2c(F)cccc2F)on1 (configuration not stated)	i	i	i	i	i
CCc1nc(Nc2ccccc2F)c2oc3ccccc3c2n1	i	i	i	8.4*	i
CC(C)(C)NC(=O)C(c1ccncc1)N(C(=O)Cn1nnc(-c2ccc(F)cc2)n1)c1ccc(F)cc1 (configuration not stated)	i	i	i	i	-5.6*
O=C(Nc1c2c(nn1-c1ccc(F)cc1)CS(=O)C2)c1ccc2c(c1)OCO2 (configuration not stated)	i	i	i	i	i
O=C1C(Cl)=C(NC(=O)c2ccccc2)C(=O)C(Cl)=C1NC(=O)c1ccccc1	7.3*	i	i	i	i
c1ccc(Nc2nc3ccccc3n3nnnc23)cc1	i	i	i	i	i
CC(=O)N(C1=C(Cl)C(=O)c2ccccc2C1=O)C1CCCCC1	i	i	i	i	-9.6*
O=C(Nc1cc(Cl)ccc1N1CCOCC1)C1=COCCO1	i	i	i	i	i
CC(NC(=O)C1CCN(S(=O)(=O)c2ccc(Br)s2)CC1)c1ccccc1 (configuration not stated)	i	i	i	i	i
NCCCCCc1nnc(SCc2ccc(Cl)c(Cl)c2)o1	i	-7.1*	i	i	i
CCOC(=O)c1ccc2ncc(C(=O)OCC)c(Nc3ccc(N4CCOCC4)cc3)c2c1	i	-7.5*	i	i	i
Cc1ccc([N+](=O)[O-])c(OCCn2cnc3ccccc32)c1	i	i	i	10*	i
CCCS(=O)(=O)c1c(S(=O)(=O)CCC)c2cnccn2c1C(=O)c1ccc(OC)cc1	i	i	i	13*	i
COCCNCc1ccccc1[N+](=O)[O-]	.	.	i	i	i
